Experimental data published in PMC3983694 (Journal of the American Chemical Society, 2013).
Where “and” joins values, the source holds several entries; their conditions need not be identical. Equal values may be shown once. Read-outs that look alike come from different tables or passages of the source. Marks after values point to notes of the source that are not given here.

Assays:
[1] = Aqueous solubility of neutral ligand; type: physicochemical
[2] = cited from earlier work
Cu [3] = type: binding; settings: for pCu = −log [Cu(I)aq]: 10 μM ligand and 1 μM Cu(I), pH 7.0, I = 0.1; for logβ2’ (apparent, 2:1 Cu(I) complex): pH 7.0 (0.1 M KClO4); for logβ2 of the 2:1 Cu(I) complex: recommended cumulative average, aqueous solution 25°C
[4] = Protonation constants by potentiometric or spectrophotometric titration; type: physicochemical; settings: aqueous solution, 25°C, 0.1 M KCl; concentration constants based on p[H]
In short: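 The glass electrode was calibrated by titrating 5 mM HCl in 0.1 M KCl with standardized 0.1 M KOH (25°C, Gran's method); constants are on p[H], not activity. Ligand (1 or 5 mM, 0.1 M KCl, 25°C; basic sites pre-protonated with ≥1 equiv HCl where needed) was titrated stepwise with 0.1 M KOH and fitted by non-linear least squares. Values are from three independent titrations as standard deviation of the mean. Adding 0.11 gives mixed-mode constants.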

[5] = cited from earlier work; remark: listed apart in the source
[6] = Cyclic voltammetry of the ligand-bound Cu; type: physicochemical; settings: pH 5.0, 10 mM PIPBS, 0.1 M KClO4, Cu(II/I) complex
In short: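 Cyclic voltammetry was run under argon in 10 mM PIPBS pH 5 with 0.1 M KClO4 electrolyte. Half-wave potentials were referenced to ferrocenium (0.40 vs. SHE) or ferroin.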

Cu [7] = type: binding; settings: 1:1 Cu(II) complex, aqueous solution, 25°C, I = 0.1
[8] = 1:1 Cu(II) complex, Damu et al.; cited from earlier work
[9] = spectrophotometric competition titration with MCL-1

SMILES: O=C(O)c1cc(-c2cc(C(=O)O)c3ccccc3n2)nc2ccccc12 [BCA, 2,2′-bicinchoninic acid]
- solubility in aqueous solution [1]: not soluble at millimolar concentrations
- protonation constant ([2]; 0.2 M ionic strength): 3.74±0.04
- pCu = −log [Cu(I)aq] (Cu [3]): 13.5
- logβ2 Cu(I) (Cu [3]; competition titration with PEMEA): 17.63±0.05
- logβ2’ (apparent, 2:1 Cu(I) complex) (Cu [3]): 17.7 ^e
- logβ2 of the 2:1 Cu(I) complex (Cu [3]): 17.66(3) ^d
- logβ2 Cu(I) (Cu [3]; [9]): 17.67±0.03
- logKH1 [4]: 3.80(2)

SMILES: Cc1cc(-c2ccc(S(=O)(=O)O)cc2)c2ccc3c(-c4ccc(S(=O)(=O)O)cc4)cc(C)nc3c2n1 [BCS, bathocuproine disulfonate]
- logβ2 Cu(I) ([5]; previously reported): 19.9
- protonation constant ([2]; previously reported): 5.7
- E^f vs. SHE (half-wave potential) [6]: 0.626 V and 0.626(1) V
- pCu = −log [Cu(I)aq] (Cu [3]): 16.6
- logβ2 Cu(I) (Cu [3]; from half-wave potential and Cu(II) logβ2 via Equation (1)): 20.81±0.08
- logβ2’ (apparent, 2:1 Cu(I) complex) (Cu [3]): 20.8 ^e
- logβ2 of the 2:1 Cu(I) complex (Cu [3]): 20.81(2) ^d
- logβ2 Cu(I) (Cu [3]; [9]): 20.80±0.03
- logKH1 [4]: 5.70(2)

SMILES: OCCN(CCO)Cc1ccccn1 [DHEAMP, N,N-bis(2-hydroxyethyl)-N-(2-pyridylmethyl)amine]
- protonation constant ([2]; lit.): 6.92±0.01
- log KCu(II)L (Cu [7]): 9.21±0.02
- logKCu(II)L [8]: 9.2±0.1

SMILES: CCSCCN(CCSCC)CCSCC [TEMEA]
- protonation constant ([2]; aqueous solution): 8.32
- protonation constant ([2]; extrapolated from data acquired in 80% water-methanol): 7.1

SMILES: CSCCN(CCSC)CCSC [TMMEA, tris(2-methylthioethyl)amine]
- protonation constant ([2]; aqueous solution): 8.36

SMILES: C1CSCCCSCCCSCCCSC1 [[16]aneS4]
- logKCu(I)L [5]: 12.0

SMILES: CC#N [acetonitrile]
- logβ1 Cu(I) ([5]; kinetic method): 2.63
- logβ2 Cu(I) ([5]; kinetic method): 4.02
- logβ3 Cu(I) ([5]; kinetic method): 4.29
